Test results from PubChem BioAssay.
Inconclusive results are not listed.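 The calls were made as follows, unless noted: active = inhibition over a set limit, the all-compound mean plus 3 SD, in both replicate runs; inconclusive = over that limit in just one replicate run; inactive = at or under that limit in both runs.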

Key:
[1] = OD615 S. cerevisiae growth inhibition, permissive medium, pilot counter-assay, permissive growth control for S. cerevisiae lifespan shortening project (AID 705;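 active = growth inhibition above 25% in both replicates, a cutoff set 3 SD above the mean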); details: OD615, 24 h, at 10 µM, stronger effect = higher value
Procedure, shortened: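 System: S. cerevisiae with engineered DeaD lifespan system. Medium: SC raffinose/galactose permissive medium. Doses: single compound dose of 10 µM, 0.25% DMSO final. Schedule: 24 h exposure, 30 °C. Measured by: OD615 turbidity read. Read-out: growth inhibition.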

[2] = Restrictive medium S. cerevisiae growth inhibition, OD615, pilot screen of yeast lifespan reduction project, restrictive growth control (AID 706;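 active = growth inhibition above a set limit, 3 SD over mean compound inhibition, in both replicates, cut at about 43% in these data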;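 also: modified DeaD lifespan yeast strain shifted to restrictive glucose medium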); details: OD615, 48 h, at 10 µM, stronger effect = higher value
Procedure, shortened: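 Assay system – genetically modified Saccharomyces cerevisiae, DeaD replicative lifespan assay strain · Medium – CSMM-D glucose medium · Doses – 10 µM compound, 0.25% DMSO · Times – 4 h pre-incubation, 48 h exposure at 30 °C · Signal – optical density at 615 nm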

[3] = viability gain of MRP-1-high H69AR cells under doxorubicin, pilot screen, MRP-1 activator project, CellTiter-Glo, duplicate (AID 807;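 active = viability increase at or above a cutoff of the median across tested compounds plus 3 SD, cut at about 8.5% in these data, passing the limit was not always enough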;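 also: compound pretreatment 18-22 h then 72 h combined with doxorubicin; 0% = doxorubicin alone and 100% = vehicle without doxorubicin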); details: H69AR viability with doxorubicin, CellTiter-Glo luminescence; at 10 µM; stronger effect = higher value
[4] = growth suppression of beta-catenin knockout HCT116, pilot screen, human colon tumor cells (AID 823;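 active = cell viability at or below a set limit in both duplicate runs, the limit being the all-compound median minus 4 SD, cut at about 23% in these data, passing the limit was not always enough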;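 also: 0% = wells killed by 20 µM Hyamine and 100% = untreated DMSO cell wells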); details: CellTiter-Glo, 60 h, at 10 µM, stronger effect = lower value
[5] = growth suppression of PTEN-deleted HCT116, pilot screen, cell-based, HCT116 clonal line, CellTiter-Glo (AID 824;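 active = viability at or below 27.92% in each of two runs, the all-compound median minus 4 SD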;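 also: 0% = 20 µM Hyamine control and 100% = vehicle cell control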); details: 60 h, at 10 µM, stronger effect = lower value
[6] = inhibitors of the yeast RAM network, pilot screen, dse1pr::URA3 reporter, 5-FOA selection (AID 869);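 also: 0% = DMSO wells with no growth and 100% = 10 µM 1-NA-PP1 with full growth; RAM network block rescues cells from 5-FOA so hits raise OD615 growth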; details: S. cerevisiae dse1pr::URA3 5-FOA growth, OD615, 2 d; at 10 µM; stronger effect = higher value; strain carries analog-sensitive mutant Cbk1 kinase
[7] = RAM signaling pathway blockade in yeast – S. cerevisiae, Pdr1DBD-CYC8 efflux-inhibited sensitized strain, primary screen (AID 1298;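 active = RAM network inhibition above 8.4% in each of two replicates, 3 SD over the compound average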;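 also: 0% = DMSO untreated cells without growth and 100% = 10 µM 1-NA-PP1 full growth; higher means more yeast growth rescued from 5-FOA killing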); details: S. cerevisiae cbk1-as DSE1-URA3 strain, 5-FOA growth OD615, 2 d; at 50 µM; stronger effect = higher value

CCOC(=O)N1CCC(Nc2c(N3CCN(c4cc(Cl)ccc4C)CC3)c(=O)c2=O)CC1
inactive: growth inhibition [1] 3.09% | growth inhibition [2] 4.44% | viability increase [3] -2.34% | viability [4] 71.9% | viability [5] 72.3% | inhibition [6] 2.42% | RAM network inhibition [7] 2.95%

CCCOc1ccc(N2CC(C(=O)Nc3ccccc3OC)CC2=O)cc1 (stereo not given)
inactive: growth inhibition [1] -15.6% | growth inhibition [2] -6.16% | viability increase [3] 0.54% | viability [4] 105% | viability [5] 93.7% | inhibition [6] 0.11% | RAM network inhibition [7] 2.24%

CCOC(=O)NC(Nc1ccc(C)cn1)(C(F)(F)F)C(F)(F)F
inactive: growth inhibition [1] 11.5% | growth inhibition [2] 4.23% | viability increase [3] -1.59% | viability [4] 95.2% | viability [5] 100% | inhibition [6] 0.545% | RAM network inhibition [7] 0.7%

CC1CCCC(C)N1c1nnc(NC(=O)Cn2c(=O)oc3ccccc32)s1 (stereo not given)
inactive: growth inhibition [1] -4.67% | growth inhibition [2] 9.9% | viability increase [3] 0.39% | viability [4] 95.1% | viability [5] 99.2% | inhibition [6] 1.85% | RAM network inhibition [7] 3.6%

O=C1CC(c2ccccc2)CN1S(=O)(=O)c1ccccc1 (stereo not given)
inactive: growth inhibition [1] -1.7% | growth inhibition [2] 3.08% | viability increase [3] 0% | viability [4] 108% | viability [5] 97.8% | inhibition [6] 0.085% | RAM network inhibition [7] 1.71%

O=C(CSc1nc2c(c(=O)n1-c1ccc(Cl)cc1)SCC2)NCc1ccco1
inactive: growth inhibition [1] -4.73% | growth inhibition [2] -0.115% | viability increase [3] -4.49% | viability [4] 86.2% | viability [5] 89% | inhibition [6] 0.225% | RAM network inhibition [7] 4.2%

Cn1nc(-c2ccc(Cl)cc2)c2cc(C(=O)NCC3CCCO3)sc21 (stereo not given)
inactive: growth inhibition [1] 1.54% | growth inhibition [2] 17.7% | viability increase [3] -5.84% | viability [4] 65.9% | viability [5] 60.2% | inhibition [6] -0.13% | RAM network inhibition [7] -2.54%

O=C1c2ccccc2C(=O)N1Cc1nc2ccccc2c(=O)n1CCCn1ccnc1
inactive: growth inhibition [1] -3.57% | growth inhibition [2] 0.74% | viability increase [3] -1.98% | viability [4] 96.3% | viability [5] 101% | inhibition [6] 0.915% | RAM network inhibition [7] 4.3%

O=C(Cn1c(=O)oc2cc(S(=O)(=O)N3CCc4ccccc43)ccc21)NC1CCCC1
inactive: growth inhibition [1] -3.26% | growth inhibition [2] 2.94% | viability increase [3] -1.06% | viability [4] 78.8% | viability [5] 73.9% | inhibition [6] 2.91% | RAM network inhibition [7] 0.88%

CCN1C(=O)N(CC)C(O)(c2ccccc2)C1(O)c1ccccc1 (stereo not given)
inactive: growth inhibition [1] -12.7% | growth inhibition [2] -8.41% | viability increase [3] -2.16% | viability [4] 97.1% | viability [5] 94.8% | inhibition [6] 2.12% | RAM network inhibition [7] 6.55%

COc1ccc(-n2c(Cc3cccn3C)nnc2SCC(=O)N2CCC(C)CC2)cc1
inactive: growth inhibition [1] 4.99% | growth inhibition [2] 18.8% | viability increase [3] -0.89% | viability [4] 94% | viability [5] 94.5% | inhibition [6] 1.42% | RAM network inhibition [7] 2.73%

COc1cc2[nH]c(=O)n(CCCCCC(=O)NCCCN3CCOCC3)c(=O)c2cc1OC
inactive: growth inhibition [1] -9.12% | growth inhibition [2] -24.8% | viability increase [3] -1.27% | viability [4] 97.8% | viability [5] 89.6% | inhibition [6] 0.585% | RAM network inhibition [7] -0.68%

Cc1ccc(C)c(SCC(=O)OCC(=O)Nc2ccc(S(=O)(=O)N3CCOCC3)cc2)c1
inactive: growth inhibition [1] -20.4% | growth inhibition [2] -17.7% | viability increase [3] -1.73% | viability [4] 97.8% | viability [5] 92.9% | inhibition [6] 1.02% | RAM network inhibition [7] 5.86%

Cc1cc(C)c(S(=O)(=O)Nc2nnc(C)s2)c(C)c1
inactive: growth inhibition [1] -20.6% | growth inhibition [2] -11.7% | viability increase [3] 3.99% | viability [4] 102% | viability [5] 99.3% | inhibition [6] 0.87% | RAM network inhibition [7] 8.49%

CCN=C1SC(CC(=O)NC(N)=O)C(=O)N1CC (stereo not given)
inactive: growth inhibition [1] -12.5% | growth inhibition [2] -17.8% | viability increase [3] 0.51% | viability [4] 101% | viability [5] 101% | inhibition [6] 1.3% | RAM network inhibition [7] 1.66%
